Results: ChEMBL document CHEMBL1156185, “A class of 3S-2-aminoacyltetrahydro-beta-carboline-3-carboxylic acids: their facile synthesis, inhibition for platelet activation, and high in vivo anti-thrombotic potency” (J Med Chem, 2010)
Structures can show the parent of a compound that is named as a salt.

How the values were obtained:
Platelet [1] = assay: Ratio of IC50 for arachidonic acid-induced pig platelet aggregation to IC50 for ADP-induced pig platelet aggregation; assay type: functional, Sus scrofa
Summary of the method: (§1)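 Fold ratios of IC50 values. Each IC50 came from pig PRP (2 × 10⁸ platelets/mL) light-transmission aggregometry at 37 °C for 5 min, in sextuplicate, with final ADP 10 µM, AA 350 µM, PAF 0.1 µM or thrombin 0.1 U/mL.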

[2] = Antiplatelet aggregation activity against ADP-induced pig platelet aggregation after 5 mins by aggregometer; assay type: functional, cell-based; details: Sus scrofa
Summary of the method: (§2)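 Pig blood from six pigs was spun at 1000 rpm for 10 min to give PRP, then at 1500g for 10 min to give PPP. PRP was adjusted to 2 × 10⁸ platelets/mL with autologous PPP. Test agent or NS was added at final 100 µM–1 nM. Agonists were at final concentrations of ADP 10 µM, AA 350 µM, PAF 0.1 µM and thrombin 0.1 U/mL. Light-transmission peak was read at 37 °C over 5 min, in sextuplicate. IC50 was taken from the concentration–inhibition curve.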

Rattus norvegicus [3] = assay: Antithrombotic activity in Wistar rat arterioveinos cannula model assessed as reduction of thrombus weight at 100 nmol/kg, iv; assay type: functional
Summary of the method: (§3)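 Male Wistar rats, 250–300 g. Agents were dissolved in NS and kept on ice. Heparin sodium was injected into a thread-containing polyethylene cannula, then NS or agent was injected intravenously. The cannula joined the right carotid artery to the left jugular vein, and blood flowed through it for 15 min. Wet thrombus weight on the thread was recorded as mean ± SD, n = 12.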

Platelet [4] = assay: Ratio of IC50 for thrombin-induced pig platelet aggregation to IC50 for ADP-induced pig platelet aggregation; assay type: functional, Sus scrofa; summary of the method: as §1
[5] = Antiplatelet aggregation activity against arachidonic acid-induced pig platelet aggregation after 5 mins by aggregometer; assay type: functional, cell-based; details: Sus scrofa; summary of the method: as §2
[6] = Antiplatelet aggregation activity against thrombin-induced pig platelet aggregation after 5 mins by aggregometer; assay type: functional, cell-based; details: Sus scrofa; summary of the method: as §2
Platelet [7] = assay: Ratio of IC50 for platelet-activating factor-induced pig platelet aggregation to IC50 for ADP-induced pig platelet aggregation; assay type: functional, Sus scrofa; summary of the method: as §1
[8] = Antiplatelet aggregation activity against platelet-activating factor-induced pig platelet aggregation after 5 mins by aggregometer; assay type: functional, cell-based; details: Sus scrofa; summary of the method: as §2
Platelet [9] = assay: Ratio of TCCA IC50 to compound IC50 for ADP-induced pig platelet aggregation; assay type: functional, Sus scrofa; summary of the method: as §1
Rattus norvegicus [10] = assay: Antithrombotic activity in Wistar rat arterioveinos cannula model assessed as reduction of thrombus weight at 1 umol/kg, iv; assay type: functional; summary of the method: as §3
Rattus norvegicus [11] = assay: Antithrombotic activity in Wistar rat arterioveinos cannula model assessed as reduction of thrombus weight at 10 nmol/kg, iv; assay type: functional; summary of the method: as §3
Rattus norvegicus [12] = assay: Antithrombotic activity in Wistar rat arterioveinos cannula model assessed as reduction of thrombus weight at 100 nmol/kg, po; assay type: functional
Summary of the method: (§4)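 Male Wistar rats received agent in NS, or NS alone, orally. Blood then passed from the right carotid artery to the left jugular vein through a thread-containing polyethylene cannula for 15 min. Wet thrombus weight was reported as mean ± SD, n = 12.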

Rattus norvegicus [13] = assay: Antithrombotic activity in Wistar rat arterioveinos cannula model assessed as reduction of thrombus weight at 1 nmol/kg, iv; assay type: functional; summary of the method: as §3
Rattus norvegicus [14] = assay: Antithrombotic activity in Wistar rat arterioveinos cannula model assessed as reduction of thrombus weight at 167 umol/kg, iv; assay type: functional; summary of the method: as §3
Rattus norvegicus [15] = assay: Antithrombotic activity in Wistar rat arterioveinos cannula model assessed as reduction of thrombus weight at 167 umol/kg, po; assay type: functional; summary of the method: as §4
Rattus norvegicus [16] = assay: Antithrombotic activity in Wistar rat arterioveinos cannula model assessed as reduction of thrombus weight at 5 umol/kg, iv; assay type: functional; summary of the method: as §3
[17] = Antiplatelet aggregation activity against collagen-induced platelet; assay type: functional, cell-based

| SMILES | Ratio IC50 (Platelet [1]) | IC50 [2] | Thrombus weight (Rattus norvegicus [3]) | Ratio IC50 (Platelet [4]) | IC50 [5] | IC50 [6] | Ratio IC50 (Platelet [7]) | IC50 [8] | Ratio IC50 (Platelet [9]) | Activity (Rattus norvegicus [10]) | Activity (Rattus norvegicus [11]) | Activity (Rattus norvegicus [12]) | Activity (Rattus norvegicus [13]) | Activity (Rattus norvegicus [14]) | Activity (Rattus norvegicus [15]) | Activity (Rattus norvegicus [16]) | IC50 [17] |
| --- | --- | --- | --- | --- | --- | --- | --- | --- | --- | --- | --- | --- | --- | --- | --- | --- | --- |
| N[C@@H](Cc1c[nH]c2ccccc12)C(=O)N1Cc2[nH]c3ccccc3c2C[C@H]1C(=O)O | 2.7 | 10.4 nM | 18.43 mg | 2.8 | 27.9 nM | 29.6 nM | 1.6 | 16.8 nM | 67 | – | – | – | – | – | – | – | – |
| N[C@@H](CC(=O)O)C(=O)N1Cc2[nH]c3ccccc3c2C[C@H]1C(=O)O | 3.6 | 6.62 nM | 14.4 mg | 4 | 24 nM | 26.6 nM | 2 | 13.1 nM | 106 | – | – | – | – | – | – | – | – |
| N[C@@H](CCC(=O)O)C(=O)N1Cc2[nH]c3ccccc3c2C[C@H]1C(=O)O | 2.9 | 10.2 nM | 16.6 mg | 3 | 29.6 nM | 30.9 nM | 1.4 | 14.8 nM | 68 | – | – | – | – | – | – | – | – |
| N[C@@H](Cc1cnc[nH]1)C(=O)N1Cc2[nH]c3ccccc3c2C[C@H]1C(=O)O | 3.4 | 7.31 nM | 15.89 mg | 4 | 24.9 nM | 29 nM | 2.1 | 15.5 nM | 96 | – | – | – | – | – | – | – | – |
| N=C(N)NCCC[C@H](N)C(=O)N1Cc2[nH]c3ccccc3c2C[C@H]1C(=O)O | 2.9 | 9.47 nM | 16.68 mg | 3.1 | 27.5 nM | 29.7 nM | 1.9 | 18.2 nM | 74 | – | – | – | – | – | – | – | – |
| NCCCC[C@H](N)C(=O)N1Cc2[nH]c3ccccc3c2C[C@H]1C(=O)O | 2.7 | 11.1 nM | 16.54 mg | 3 | 30.1 nM | 33.4 nM | 1.5 | 17 nM | 63 | – | – | – | – | – | – | – | – |
| NC(=O)CC[C@H](N)C(=O)N1Cc2[nH]c3ccccc3c2C[C@H]1C(=O)O | 3.7 | 7.7 nM | 17.3 mg | 3.9 | 28.2 nM | 30.1 nM | 2.2 | 17.2 nM | 91 | – | – | – | – | – | – | – | – |
| NC(=O)C[C@H](N)C(=O)N1Cc2[nH]c3ccccc3c2C[C@H]1C(=O)O | 3.2 | 9.19 nM | 16.34 mg | 3.3 | 28.9 nM | 30 nM | 1.8 | 16.2 nM | 76 | – | – | – | – | – | – | – | – |
| CC(C)C[C@H](N)C(=O)N1Cc2[nH]c3ccccc3c2C[C@H]1C(=O)O | 3.1 | 8.7 nM | 25.26 mg | 3.9 | 26.8 nM | 34.1 nM | 1.9 | 16.9 nM | 81 | 10.55 mg | – | – | – | – | – | – | – |
| NCC(=O)N1Cc2[nH]c3ccccc3c2C[C@H]1C(=O)O | 3.1 | 8.56 nM | 19.29 mg | 3.7 | 26.5 nM | 31.9 nM | 2 | 16.8 nM | 82 | – | – | – | – | – | – | – | – |
| N[C@@H](CS)C(=O)N1Cc2[nH]c3ccccc3c2C[C@H]1C(=O)O | 3.4 | 7.1 nM | 15.25 mg | 3.9 | 24.4 nM | 27.6 nM | 2.1 | 14.7 nM | 99 | – | – | – | – | – | – | – | – |
| CSCC[C@H](N)C(=O)N1Cc2[nH]c3ccccc3c2C[C@H]1C(=O)O | 3.6 | 6.5 nM | 13 mg | 3.9 | 23.5 nM | 25.3 nM | 1.9 | 12.4 nM | 108 | – | 17.67 mg | 13.49 mg | 22.59 mg | – | – | – | – |
| C[C@H](N)C(=O)N1Cc2[nH]c3ccccc3c2C[C@H]1C(=O)O | 3.7 | 6.71 nM | 14.61 mg | 4.1 | 24.6 nM | 27.4 nM | 2 | 13.6 nM | 104 | – | – | – | – | – | – | – | – |
| N[C@@H](Cc1ccccc1)C(=O)N1Cc2[nH]c3ccccc3c2C[C@H]1C(=O)O | 2.9 | 9.8 nM | 17.25 mg | 3.1 | 28.6 nM | 30.2 nM | 1.9 | 19 nM | 72 | – | – | – | – | – | – | – | – |
| CC(C)[C@H](N)C(=O)N1Cc2[nH]c3ccccc3c2C[C@H]1C(=O)O | 3.5 | 7.8 nM | 18.56 mg | 4.2 | 27.3 nM | 32.5 nM | 2.3 | 17.7 nM | 90 | – | – | – | – | – | – | – | – |
| N[C@@H](CO)C(=O)N1Cc2[nH]c3ccccc3c2C[C@H]1C(=O)O | 3 | 8.66 nM | 16.25 mg | 3.6 | 26.2 nM | 30.8 nM | 1.9 | 16.1 nM | 81 | – | – | – | – | – | – | – | – |
| N[C@@H](Cc1ccc(O)cc1)C(=O)N1Cc2[nH]c3ccccc3c2C[C@H]1C(=O)O | 3.2 | 7.76 nM | 15.49 mg | 3.7 | 25.2 nM | 28.4 nM | 1.9 | 15.1 nM | 90 | – | – | – | – | – | – | – | – |
| C[C@@H](O)[C@H](N)C(=O)N1Cc2[nH]c3ccccc3c2C[C@H]1C(=O)O | 3.1 | 7.81 nM | 15.72 mg | 3.6 | 24.6 nM | 27.8 nM | 1.9 | 14.8 nM | 90 | – | – | – | – | – | – | – | – |
| CC[C@H](C)[C@H](N)C(=O)N1Cc2[nH]c3ccccc3c2C[C@H]1C(=O)O | 3.6 | 6.56 nM | 13.74 mg | 4.1 | 23.9 nM | 27 nM | 1.9 | 12.6 nM | 107 | – | 18.12 mg | 13.88 mg | 25.43 mg | – | – | – | – |
| CC(=O)Oc1ccccc1C(=O)O [ASPIRIN] | – | – | – | – | – | – | – | – | – | – | – | – | – | 15.21 mg | 17.9 mg | – | – |
| O=C(O)[C@@H]1Cc2c([nH]c3ccccc23)CN1 [CYCLOMETHYLTRYPTOPHAN] | – | 701 nM | – | – | 866 nM | 982 nM | – | 752 nM | – | – | – | – | – | – | – | 18.79 mg | – |
| COc1ccc2c3c([nH]c2c1)C(C)=NCC3 [HARMALINE] | – | – | – | – | – | – | – | – | – | – | – | – | – | – | – | – | > 130000 nM |
| CC1=NCCc2c1[nH]c1cc(O)ccc21 [HARMALOL] | – | – | – | – | – | – | – | – | – | – | – | – | – | – | – | – | > 130000 nM |
| Cc1nccc2c1[nH]c1ccccc12 [HARMAN] | – | – | – | – | – | – | – | – | – | – | – | – | – | – | – | – | > 130000 nM |
| COc1ccc2c(c1)[nH]c1c(C)nccc12 [HARMINE] | – | – | – | – | – | – | – | – | – | – | – | – | – | – | – | – | > 130000 nM |
| Cc1nccc2c1[nH]c1cc(O)ccc12 [HARMOL HYDROCHLORIDE] | – | – | – | – | – | – | – | – | – | – | – | – | – | – | – | – | > 130000 nM |
| c1ccc2c(c1)[nH]c1cnccc12 [NORHARMANE] | – | – | – | – | – | – | – | – | – | – | – | – | – | – | – | – | > 130000 nM |
